An excerpt weighted towards active compounds, which were near 1.5% of everything screened.
PKA-R2B activ – activators of human PKA-R2B complex. P22694+P31323. PKA-R2B holoenzyme dissociation, Cy5-IP20 fluorescence polarization; R2B truncated from residue 108, S112A mutant; 0% DMSO only, 100% 113 µM cGMP. activation, % at 11.4 µM. hit rate 0.079% among 340,000. AID 504700;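 active = activation above a cutoff set at the mean over all compounds plus 3 SD, cut at about 18% in these data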;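 also: higher means more holoenzyme dissociation and a rise in polarization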
Target sequence (P31323 whole entry, looked up, other chains not shown, the tested form may be a part): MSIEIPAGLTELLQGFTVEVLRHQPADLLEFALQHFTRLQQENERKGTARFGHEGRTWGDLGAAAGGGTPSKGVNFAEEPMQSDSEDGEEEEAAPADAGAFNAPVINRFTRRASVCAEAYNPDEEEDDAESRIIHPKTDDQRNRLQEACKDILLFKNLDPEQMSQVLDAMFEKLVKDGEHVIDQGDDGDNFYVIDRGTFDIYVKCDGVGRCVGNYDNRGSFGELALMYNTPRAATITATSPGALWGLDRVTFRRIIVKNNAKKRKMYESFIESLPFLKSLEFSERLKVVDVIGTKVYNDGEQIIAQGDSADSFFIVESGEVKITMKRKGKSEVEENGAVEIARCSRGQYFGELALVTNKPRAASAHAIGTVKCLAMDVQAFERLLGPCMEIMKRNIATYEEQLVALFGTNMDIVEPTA
PKA-R1A activ – activates the PKA-R1A holoenzyme complex | P00514+P68181 | PKA-R1A dissociation, Cy5-IP20 fluorescence polarization; scaled: DMSO 0%, 113 µM cGMP 100% | activation, % at 11.4 µM | AID 504707 | hit rate 0.083% among 340,000;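 active = percent activation above the mean of all tested compounds plus 3 SD, cut at about 19% in these data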;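 also: higher means more PKAc released from R1A so a rise in polarization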
Cardio protect – myocardial damage modulation in H9c2 cells; H9c2 cardiomyocytes, H2O2 injury protection, ATPLite, 2 h; protection from H2O2 cell death, % at 20 µM; hit rate 0.63% among 360,000;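 active = compounds giving at least 50% protection of heart cells from peroxide-induced death in the single-dose screen, raw or plate-pattern-corrected value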;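 also: 0% = DMSO wells with peroxide and 100% = DMSO wells without peroxide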
Rin1-Abl PPI inh – human Rin1-Abl interaction inhibition; hit rate 0.4% among 360,000; TR-FRET Rin1/Abl binding, biochemical; P00519+Q13671; inhibition, % at 7.35 µM; in the data active = inhibition above about 5%, passing the limit was not always enough
Tb MetRS inh – blocks T. brucei methionyl-tRNA synthetase activity. inhibition, % at 11.9 µM. purified T. brucei MetRS, ATP depletion, Kinase-Glo luminescence. AID 624268. hit rate 0.4% among 360,000;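 active = inhibition above a per-plate cutoff of the control wells' mean inhibition plus 3 SD, cut at about 5.5% in these data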;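 also: 0% = DMSO wells median and 100% = median of wells with control inhibitor compound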
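Test system – parasite MetRS enzyme · Reagent – substrates ATP, L-methionine and bulk Escherichia coli tRNA · Doses – 11.9 µM compound single dose, 0.9% DMSO · Times – 15 min enzyme-compound preincubation, 2 h reaction, 10 min detection, 25 °C · Signal – Kinase-Glo luminescence, ATP depletion format · Controls – DMSO-only wells as low control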
Starred values were filed as active, the others as inactive; . = no result shown.

SMILES | PKA-R2B activ | PKA-R1A activ | Cardio protect | Rin1-Abl PPI inh | Tb MetRS inh
C#CCOCCOCCOCCNc1nc(N2CCN(C(=O)CCCCCCCCCCNC(=O)[C@H](CCCCN)n3cc(CCO)nn3)CC2)nc(N2CCN(C(=O)CCCCCCCCCCNC(=O)[C@H](CCCN=C(N)N)n3cc(C[C@@H](C)CC)nn3)CC2)n1 | -3.8 | 5.5 | -4.9 | 21.7* | -0.2
COCCNC(=O)C1(C)CCN(C(=O)c2ccc(OC)c(F)c2)C1 (stereo unspecified) | . | . | 2.6 | -0.3 | -0.2
CC/C(C)=N\N=C\c1c(O)n(CC)c2cc(C3=NNC(=O)CC3)ccc12 | -1.9 | -11.2 | 61.0* | -1.5 | -1.6
O=C(N/N=C/c1ccc(O)c(O)c1)c1cc(-c2ccccc2)nc2ccccc12 | -2.9 | 3.3 | 61.2* | 1.5 | -0.1
O=C(NCCSCc1c(F)cccc1Cl)Nc1ccccc1 | -14.2 | -7.6 | -6.1 | -2.6 | 7.8*
OCC(CO)(CO)N=Cc1cc(Br)ccc1O | 15.0 | 0.9 | 57.6* | 2.3 | -0.9
COc1ccc(NC(=S)N2CCN(S(=O)(=O)c3ccccc3)CC2)cc1 | -11.2 | -12.0 | 2.1 | -0.3 | 0.1
COc1ccc(C=NNc2nc3c([nH]2)c(=O)n(C)c(=O)n3C)cc1 | -5.0 | -2.8 | 72.9* | -2.3 | -0.3
CC(C)(C)OC(=O)N1CCCC(C(=O)Nc2ccc(C(=O)NCCc3ccccc3)cc2)C1 (stereo unspecified) | 6.0 | -0.6 | 10.8 | -3.6 | -0.5
COc1ccc(CC2=CC(=O)c3ccccc3C2=O)cc1 | -8.2 | -9.2 | -21.1 | 6.8* | -1.7
CCN1C(=O)C(CC(=O)Nc2ccc(OC)cc2)N(CCCN2CCN(c3ccc(F)cc3)CC2)C1=S (stereo unspecified) | -0.5 | -0.1 | 9.3 | -2.2 | -0.6
O=C(c1ccc(N2CN(C(=O)c3ccco3)c3nc4ccccc4nc32)cc1)N1CCOCC1 | 2.2 | 9.1 | 72.2* | 1.1 | -0.9
CC1Cc2ccccc2N1C(=O)Cn1nc(C(=O)O)c2ccccc2c1=O (stereo unspecified) | 2.4 | -5.3 | 53.4* | 0.6 | -0.6
NC(=O)c1oc2ccccc2c1NC(=O)c1ccccc1 | -5.2 | -0.5 | 12.2 | -3.1 | -1.8
CCOC(=O)C1=C(C)N=c2s/c(=C\c3ccncc3)c(=O)n2C1c1ccc2c(c1)OCO2 (stereo unspecified) | -11.1 | -3.2 | 55.4* | -2.1 | -1.5
Cc1ccc(S(=O)(=O)N(C)C)cc1NC(=O)COC(=O)c1n[nH]c(=O)c2ccccc12 | -5.9 | -15.5 | 11.4 | -1.0 | -1.0
COc1ccc(F)cc1-c1cc(NC=O)c2ncc(-c3cccc(C(F)(F)F)c3)n2c1 | . | . | -4.5 | 3.6 | -0.3
OC1CCC(Nc2ncnc3sccc23)CC1 (stereo unspecified) | 3.7 | -1.2 | -2.1 | 1.8 | -0.7
CCOC(=O)c1cnc(-n2nc(C)cc2C)nc1Nc1ccc(OC)cc1 | -12.6 | -12.8 | 50.5* | -1.9 | -1.1
O=C(CN1CCN(S(=O)(=O)c2ccc(F)c(Cl)c2)CC1)N1CCNC1=O | -6.1 | 0.4 | -0.3 | 0.9 | -0.4
CC(=O)c1cccc(-c2cnc3c(NC=O)cc(-c4ccc(F)cc4)cn23)c1 | . | . | 60.9* | -4.7 | -0.1
Cc1cc(C(=O)N/N=C/c2cc([N+](=O)[O-])ccc2O)c2ccccc2n1 | 0.3 | 4.8 | 56.1* | 1.4 | -0.4
CCn1c(SC(C)C(=O)OC)nnc1-c1c[nH]c2ccccc12 (stereo unspecified) | 0.8 | -6.2 | -14.7 | -1.0 | 1.0
O=C(NCCN1CCN(c2ccccc2)CC1)Nc1ccc(Cl)cc1 | 0.1 | 5.0 | -3.8 | 1.5 | 1.5
O=C(COC(=O)c1ccc(O)cc1)Nc1ccccc1[N+](=O)[O-] | -1.1 | -4.9 | -1.3 | -3.4 | -0.7
SMILES | PKA-R2B activ | PKA-R1A activ | Cardio protect | Rin1-Abl PPI inh | Tb MetRS inh
CCCNC(=O)N(C)C[C@H]1Oc2ncc(C#CCc3ccccc3)cc2C(=O)N([C@H](C)CO)C[C@H]1C | -0.6 | 3.2 | -1.6 | 1.3 | -0.4
COc1cc2nc(C3CCC3)nc(N3CCN(c4ccccn4)CC3)c2cc1OC | 0.3 | -7.0 | 59.5* | 0.2 | -0.2
Cc1ccc([C@H]2N[C@]3(CCCN(Cc4ccc(F)cc4)C3=O)[C@H]3C(=O)N(C)C(=O)[C@@H]23)cc1 | 8.9 | -2.4 | 14.7 | -2.7 | -0.7
O=[N+]([O-])c1ccc(S(=O)(=O)Nc2ccccn2)cc1 | -6.4 | 1.9 | -5.2 | -0.4 | 1.3
COc1ccccc1CCNC(=O)C(=O)NCC1OCCN1S(=O)(=O)c1ccc2c(c1)OCCO2 (stereo unspecified) | -5.5 | -5.1 | -1.7 | 0.4 | -0.4
O=C(CCc1nc2ccccc2c(=O)[nH]1)NNC(=O)c1ccc(F)cc1 | -13.9 | -8.3 | 78.1* | 1.2 | -0.2
Cc1cc(-c2csc3nc[nH]c(=S)c23)cc(C)c1C | -6.5 | 5.6 | 61.0* | -6.0 | 0.9
COc1cc(C(=O)Nc2cc3c(cc2N2CCCCC2)n(C)c(=O)n3C)cc(OC)c1OC | -5.4 | -4.5 | 53.2* | -0.6 | -0.2
O=C(NCC1CCCO1)C(c1ccc(F)cc1)N(C(=O)Cn1nnc(-c2ccc(F)cc2)n1)c1cccc(O)c1 (stereo unspecified) | 2.0 | -5.9 | 55.8* | -1.4 | -1.5
Fc1ccc(-n2cc(-c3ccccc3)c3c(N4CCOCC4)ncnc32)cc1 | -12.3 | -9.4 | 58.0* | -4.4 | -0.7
c1ccc(N/N=C(\Cc2nc3ccccc3[nH]2)c2ccccc2)cc1 | -6.2 | -15.1 | -17.1 | 2.7 | 3.1
COc1cccc(-c2nn3c(-c4ccco4)nnc3s2)c1 | 14.3 | -0.9 | 73.2* | -4.0 | -0.5
CCn1cc(C(=O)Nc2cccc(NC(C)=O)c2)c2cc(OC)c(OC)cc2c1=O | -0.4 | -5.1 | 54.9* | -1.0 | -1.1
c1ccc(SCc2nc3ccccc3[nH]2)nc1 | -6.5 | 3.3 | -0.3 | -3.6 | 2.5
O=C(O[C@@H]1OC2COC(=O)c3cc(O)c(O)c(O)c3-c3c(cc(O)c(O)c3O)C(=O)O[C@@H]([C@H]1O)[C@@H]2O)c1cc(O)c(O)c(O)c1 | 2.8 | -6.8 | -1.3 | 68.7* | 0.2
Nc1nonc1-n1nnc(C(=O)N/N=C/c2ccccn2)c1CNc1ccccc1 | 1.4 | 0.6 | 50.0* | -3.0 | -0.5
Cc1ccc(NS(=O)(=O)c2ccc(C(=O)NNC(=O)c3ccccc3O)cc2)cc1 | 3.0 | -5.3 | 63.6* | -0.9 | 0.1
O=C(CSc1nnc(-c2ccccn2)o1)Nc1ccccc1 | -1.1 | 0.4 | 5.8 | 4.1 | -2.2
Cc1ccccc1CNC(=O)CCC(=O)N1CCOc2ccc(Cl)cc21 | 8.0 | -3.5 | 1.6 | -0.8 | -0.6
C[n+]1cccc(O)c1SCc1ccccc1 | -8.6 | -4.0 | -7.8 | -3.8 | -0.4
O=Cc1ccc(OCC(=O)NCC2CCCO2)cc1 (stereo unspecified) | 5.7 | 3.2 | 3.5 | 2.5 | -0.2
CN(Cc1ccccc1)N=Nc1nc[nH]c1C(N)=O | . | . | 4.5 | 1.6 | -0.1
Cc1cccc(/N=C/c2c(O)ccc3oc4c(c23)CCCC4)n1 | -2.2 | -10.8 | 75.4* | -2.4 | -0.4
CCCCc1cc(=O)oc2cc(O)ccc12 | -5.9 | -0.3 | 52.5* | 2.7 | 0.6

Screens deposited in PubChem by several laboratories.
